Test results: ChEMBL document CHEMBL6134900 (J Med Chem, 2025)
Activity calls are given as the source filed them. No cut-off for these calls is given here.

Columns and labels:
[1] = target: T1, Protein cereblon/SWI/SNF-related matrix-associated actin-dependent regulator of chromatin subfamily A member 2 (Homo sapiens, UniProt P51531+Q96SW2); assay: PROTAC activity at CRBN/SMARCA2 in human H322 cells harboring SMARCA4 mutant assessed as induction of SMARCA2 degradation at 0.1 uM in presence of pomalidomide by immunoblot analysis; assay type: cell-based
[2] = target: T1, Protein cereblon/SWI/SNF-related matrix-associated actin-dependent regulator of chromatin subfamily A member 2; assay: PROTAC activity at CRBN/SMARCA2 in CRBN knockout human H322 cells harboring SMARCA4 mutant assessed as induction of SMARCA2 degradation at 0.1 uM by immunoblot analysis; assay type: cell-based
[3] = target: T1, Protein cereblon/SWI/SNF-related matrix-associated actin-dependent regulator of chromatin subfamily A member 2; assay: PROTAC activity at CRBN/SMARCA2 in human NCI-H1792 cells harboring wild type SMARCA4 assessed as reduction in SMARCA2 protein level at 20 nM incubated for 24 hrs by TMT mass spectrometric analysis; assay type: cell-based
[4] = target: Transcriptional coactivator YAP1 (Homo sapiens) (UniProt P46937); assay: Induction of YAP1 phosphorylation at S109 residue in human H322 cells harboring SMARCA4 mutant at 0.1 uM incubated for 96 hrs by immunoblot analysis; assay type: cell-based; conditions: filed as activator
[5] = Drug metabolism in mouse liver microsomes assessed as N-dealkylation mediated 2-(6-amino-5-(4-(3-fluoro-4-(piperazin-1-yl)benzyl)piperazin-1-yl)pyridazin-3-yl)phenol metabolite formation at 10 uM incubated for 60 mins by LC-UV-HRMS analysis; assay type: ADME, Microsome; conditions: 1 h
Summary of the method: (§1)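 Compound at 10 μM incubated with mouse liver microsomes at 37 °C for 60 min. Metabolites detected by LC-UV-HRMS, structures proposed from MS and MS2 data, and each metabolite given as a percentage.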

[6] = Drug metabolism in mouse liver microsomes assessed as hydrolysis mediated M3 metabolite formation at 10 uM incubated for 60 mins by LC-UV-HRMS analysis; assay type: ADME, Microsome; conditions: 1 h; summary of the method: as §1
[7] = Half life in male CD-1 (ICR) mouse at 25 mg/kg, po measured up to 24 hrs by LC-MS/MS analysis; assay type: ADME, organism-based; conditions: in vivo
Summary of the method: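 Single 25 mg/kg dose. IP vehicle was 5% DMSO/5% solutol/90% water at 1.25 mg/mL, final pH 4.39, clear solution. Oral vehicle was 0.5% methylcellulose/0.2% Tween 80 in water, opaque suspension. Plasma sampled at 0.25, 0.5, 1, 2, 4, 8 and 24 h. Plasma protein-precipitated with internal standard in acetonitrile, then LC-MS/MS. n = 3 mice per time point, mean.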

[8] = In vivo PROTAC activity at CRBN/SMARCA2 in female athymic nude mouse xenografted with human HCC515 cells harboring SMARCA4 mutant assessed as SMARCA2 degradation at 5 mg/kg, po administered once daily via gavage for 19 days by Western blotting analysis relative to control; assay type: functional; conditions: time 19 day
Summary of the method: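 Female nude mice aged 6–8 weeks carried subcutaneous flank xenografts in PBS/Matrigel 1:1: H2023 at 10 × 10^6 cells or HCC515 at 5 × 10^6 cells. Randomised below 200 mm3. 5 mg/kg or vehicle given by oral gavage once daily for 19 days in 0.5% methylcellulose with Tween-80 (0.2% for H2023, 1% for HCC515). Tumours collected 24 h after dosing. SMARCA2 measured by Western blot against β-actin, relative to vehicle.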

NCI-H2030 [9] = assay: Synergistic antitumor activity against human NCI-H2030 cells harboring KRAS G12C mutant/SMARCA4 mutant assessed as inhibition of colony formation incubated for 8 days in presence of sotorasib by clonogenic growth assay; assay type: functional, cell-based; conditions: time 8.0 day
Summary of the method: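 H2030 clonogenic assay over 8 days with 2-fold dilutions of sotorasib, test agent, or both. Crystal violet staining, total colony area normalized. Synergy scored as Bliss/Lowe consensus, >10 taken as synergy.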

NCI-H2030 [10] = assay: Inhibition of ERK phosphorylation in human NCI-H2030 cells harboring KRAS G12C mutant/SMARCA4 mutant assessed as reduction in p-ERK level at 1.25 uM incubated for 48 hrs in presence of sotorasib by Western blotting analysis; assay type: cell-based
[11] = target: T1, Protein cereblon/SWI/SNF-related matrix-associated actin-dependent regulator of chromatin subfamily A member 2; assay: PROTAC activity at CRBN/SMARCA2 in human H322 cells harboring SMARCA4 mutant assessed as induction of SMARCA2 degradation at 1 uM in presence of MLN4924 by immunoblot analysis; assay type: cell-based
[12] = target: T1, Protein cereblon/SWI/SNF-related matrix-associated actin-dependent regulator of chromatin subfamily A member 2; assay: PROTAC activity at CRBN/SMARCA2 in human H322 cells harboring SMARCA4 mutant assessed as induction of SMARCA2 degradation at 1 uM in presence of bortezomib by immunoblot analysis; assay type: cell-based
[13] = target: T1, Protein cereblon/SWI/SNF-related matrix-associated actin-dependent regulator of chromatin subfamily A member 2; assay: PROTAC activity at CRBN/SMARCA2 in CRBN knockout human H322 cells harboring SMARCA4 mutant assessed as induction of SMARCA2 degradation at 1 uM by immunoblot analysis; assay type: cell-based
[14] = target: Transcriptional coactivator YAP1 (Homo sapiens) (UniProt P46937); assay: Induction of YAP1 phosphorylation at S127 residue in human H322 cells harboring SMARCA4 mutant at 1 uM incubated for 96 hrs by immunoblot analysis; assay type: cell-based; conditions: filed as activator
[15] = Drug metabolism in mouse liver microsomes assessed as Mono-oxygenation mediated M2 metabolite formation at 10 uM incubated for 60 mins by LC-UV-HRMS analysis; assay type: ADME, Microsome; conditions: 1 h; summary of the method: as §1
[16] = Drug concentration in C57BL/6 mouse plasma at 5 mg/kg, po administered once daily for 3 days and measured at 24 hrs post last dose; assay type: ADME, organism-based; conditions: time 3 day
Summary of the method: (§2)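 Oral dosing once daily for 3 days: 5–80 mg/kg in C57BL/6 mice, 10–80 mg/kg in CrbnI391V mice. Euthanized 24 h after last dose. Plasma drug level measured. Spleen SMARCA2 by Western blot against actin loading control, relative to vehicle.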

[17] = In vivo PROTAC activity at CRBN/SMARCA2 in C57BL/6 mouse assessed as induction of SMARCA2 degradation in spleen at 80 mg/kg, po administered once daily via gavage for 3 days by Western blotting analysis relative to control; assay type: functional; conditions: time 3 day; summary of the method: as §2
[18] = In vivo PROTAC activity at CRBN I391V mutant/SMARCA2 in mouse assessed as SMARCA2 degradation in spleen at 80 mg/kg, po administered once daily for 3 days and measured at 24 hrs post last dose by Western blotting analysis relative to control; assay type: functional; conditions: time 3 day
Summary of the method: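 CrbnI391V mice given 10, 20, 40 or 80 mg/kg or vehicle orally once daily for 3 days. Euthanised 24 h after the last dose. Spleen SMARCA2 measured by Western blot with actin as loading control, relative to vehicle. Plasma drug level measured at the same time.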

NCI-H2030 [19] = assay: Antitumor activity against human NCI-H2030 cells harboring KRAS G12C mutant/SMARCA4 mutant assessed as cell growth inhibition incubated for 7 days by Incucyte S3 analysis; assay type: functional, cell-based; conditions: time 7.0 day
Summary of the method: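 H2030 cells plated at 500 per well and grown overnight at 37 °C. Treated with 3-fold dilutions of sotorasib, test agent, or both. Confluency imaged every 4 h for 7 days on IncuCyte S3. Synergy scored as Bliss/Lowe consensus, >10 taken as synergy.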

Transcriptional coactivator YAP1 (Homo sapiens), sequence (P46937 whole entry): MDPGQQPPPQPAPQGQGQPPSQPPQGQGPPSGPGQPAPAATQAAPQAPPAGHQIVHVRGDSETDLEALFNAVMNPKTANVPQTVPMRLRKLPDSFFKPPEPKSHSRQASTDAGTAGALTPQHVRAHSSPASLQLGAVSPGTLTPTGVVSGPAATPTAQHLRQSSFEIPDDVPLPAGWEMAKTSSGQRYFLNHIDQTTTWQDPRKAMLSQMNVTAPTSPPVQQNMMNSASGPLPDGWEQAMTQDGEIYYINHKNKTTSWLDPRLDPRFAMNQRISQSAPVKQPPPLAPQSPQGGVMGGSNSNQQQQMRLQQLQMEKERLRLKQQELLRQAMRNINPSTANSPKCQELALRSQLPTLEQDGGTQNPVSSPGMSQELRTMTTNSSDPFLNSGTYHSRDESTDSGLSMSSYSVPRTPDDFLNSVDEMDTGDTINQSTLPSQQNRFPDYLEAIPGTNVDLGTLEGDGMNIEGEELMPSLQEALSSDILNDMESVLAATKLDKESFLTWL

Nc1nnc(-c2ccccc2O)cc1N1CCN(Cc2ccc(N3CCN(CCOc4cccc5c4C(=O)N(C4CCC(=O)NC4=O)C5=O)CC3)c(F)c2)CC1 (centres undefined)
Activity [1]: inactive | Activity [2]: inactive | Activity [3]: Active | Activity [4]: Active | Drug metabolism [5]: metabolite_detected | Drug metabolism [6]: metabolite_detected | t1/2 [7]: 6 h | Activity [8]: 96% | Activity (NCI-H2030 [9]): Active | inhibition (NCI-H2030 [10]): Active

Nc1nnc(-c2ccccc2O)cc1N1CCN(Cc2ccc(N3CCC(CN4CCN(c5ccc6c(c5)C(=O)N(C5CCC(=O)NC5=O)C6=O)CC4)CC3)c(F)c2)CC1 (centres undefined)
Activity [11]: inactive | Activity [12]: inactive | Activity [13]: inactive | Activity [14]: Active | Drug metabolism [15]: metabolite_detected | concentration at 72 h [16]: ~100 nM | Activity [17]: 70% | Activity [18]: 81% | Activity (NCI-H2030 [19]): Active; Minimal Inhibition Observed
